Experimental data taken from ChEMBL document CHEMBL4145554, “Structure-activity relationships of talaumidin derivatives: Their neurite-outgrowth promotion in vitro and optic nerve regeneration in vivo” (Eur J Med Chem, 2018).
The source made the active and inactive calls. No cut-off for these calls is given here.

tested on: PC-12; test: Neurite-outgrowth promoting activity in NGF-differentiated rat PC12 cells assessed as increase in neurite length at 30 uM after 4 days by methylene blue staining based phase contrast microscopic method; type: functional, cell-based
How it was run: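 Cells seeded at 8 × 10^3 cells/cm2 in DMEM/10% HS/5% FBS/antibiotics, 24 h, 37 °C, 5% CO2; medium then switched to DMEM/2% HS/1% FBS with test sample plus 2 ng/mL NGF for 4 days, triplicate wells. Fixed in 4% paraformaldehyde, methylene blue stained; longest neurite of 5 differentiated cells in 5 random images per well measured, ≥100 cells per sample; Dunnett's t-test.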

Row | Compound | Activity
1 | COc1ccc(-c2oc(-c3ccc(OC)cc3)c(C)c2C)cc1 | Active
2 | Cc1c(-c2ccc3c(c2)OCO3)oc(-c2ccc3c(c2)OCO3)c1C | Active
3 | COc1cc(-c2oc(-c3ccc4c(c3)OCO4)c(C)c2C)ccc1O | Active
4 | COc1cc([C@H]2O[C@@H](c3ccc(O)c(OC)c3)[C@@H](C)[C@H]2C)ccc1O | Active
5 | COc1ccc([C@H]2O[C@@H](c3ccc(OC)cc3)[C@@H](C)[C@H]2C)cc1 | Active
6 | Cc1ccc([C@H]2O[C@@H](c3ccc(C)cc3)[C@@H](C)[C@H]2C)cc1 | Active
7 | C[C@@H]1[C@H](C)[C@H](c2ccc(O)cc2)O[C@@H]1c1ccc(O)cc1 | Active
8 | COc1cc([C@H]2O[C@H](c3ccc4c(c3)OCO4)[C@@H](C)[C@@H]2C)ccc1O | Active
9 | COc1cc([C@H]2O[C@@H](c3ccc4c(c3)OCO4)[C@@H](C)[C@H]2C)ccc1O | Active
10 | COc1cc(C2OC(c3ccc4c(c3)OCO4)C(C)C2C)ccc1O (racemic) | Active
11 | COc1cc(-c2oc(-c3ccc(O)c(OC)c3)c(C)c2C)ccc1O | Active
12 | Cc1ccc(-c2oc(-c3ccc(C)cc3)c(C)c2C)cc1 | Active
13 | Cc1c(-c2ccc(O)cc2)oc(-c2ccc(O)cc2)c1C | Active
14 | C[C@@H]1[C@H](C)CO[C@@H]1c1ccc2c(c1)OCO2 | inactive
15 | c1cc2c(cc1[C@@H]1CC[C@H](c3ccc4c(c3)OCO4)O1)OCO2 | Active

tested on: Mus musculus; test: In vivo neurite-outgrowth promoting activity in C57BL/6 mouse assessed as regeneration of injured optic nerve by measuring GAP-43 positive axons extending over injury site at 30 uM measured 2 weeks post optic nerve injury by fluorescence microscopic method; type: functional, organism-based
How it was run: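 Male mice, 9 weeks old, anesthetized with intraperitoneal sodium pentobarbital (30e40 mg/kg); optic nerve crushed with forceps 1 mm behind the eyeball. Longitudinal […] cryosections (OCT) stained with anti-GAP43 (1:250) plus fluorescent secondary; regenerating axons counted manually at […] from injury site, ≥8 sections per condition, 6 mice/group; Dunnett's t-test versus injury.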

Row | Compound | Activity
16 | COc1cc([C@H]2O[C@H](c3ccc4c(c3)OCO4)[C@@H](C)[C@@H]2C)ccc1O | Active
17 | COc1cc(C2OC(c3ccc4c(c3)OCO4)C(C)C2C)ccc1O (racemic) | Active
